High-throughput results (PubChem BioAssay)
KCNK3 inh – human KCNK3 channel inhibition, primary screen; B-score at 10 µM; CHO-KCNK3 thallium flux, FluxOR fluorescence; stronger effect = lower value; AID 602410; O14649; hit rate 0.84% among 340,000;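 active = B-score under library mean minus 4 SD, starting fluorescence ratio at most library mean plus 5 SD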;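 also: more negative B-score means stronger inhibition of thallium flux through KCNK3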
hERG protect – hERG (human) protection from proarrhythmic block | Q12809 | CHO-hERG, FluxOR thallium flux, dofetilide IC70 present | activation (rescue from dofetilide block), less the hit threshold, % at 10 µM | hit rate 0.51% among 310,000;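 active = activation above the mean of controls blocked by dofetilide plus 5 SD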;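 also: thallium influx through hERG after potassium depolarization seen as dye fluorescence rise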
KCNQ1 inh – inhibitors of human KCNQ1 potassium channel. AID 2642. hit rate 1.3% among 310,000. P51787. CHO-K1 KCNQ1, FluxOR thallium flux fluorescence; stronger effect = higher value. B-score at 10 µM;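 active = compounds whose thallium flux B-score, printed positive for inhibition, exceeds three library SD while starting fluorescence stays within three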;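 also: channel opened by potassium depolarization with thallium stimulus after 20 min compound exposure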
KCNK9 inh – blocks the human KCNK9 two-pore domain potassium channel. HEK293 KCNK9, FluxOR thallium flux fluorescence; stronger effect = lower value. B-score at 10 µM. hit rate 1.2% among 310,000. AID 488922;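 active = ratio B-score over 3 SD below the library mean, with starting fluorescence within 5 SD of its mean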;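 also: negative B-score means less thallium flux so channel inhibition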
Target sequence (Q9NPC2 whole entry, looked up, the tested form may be a part): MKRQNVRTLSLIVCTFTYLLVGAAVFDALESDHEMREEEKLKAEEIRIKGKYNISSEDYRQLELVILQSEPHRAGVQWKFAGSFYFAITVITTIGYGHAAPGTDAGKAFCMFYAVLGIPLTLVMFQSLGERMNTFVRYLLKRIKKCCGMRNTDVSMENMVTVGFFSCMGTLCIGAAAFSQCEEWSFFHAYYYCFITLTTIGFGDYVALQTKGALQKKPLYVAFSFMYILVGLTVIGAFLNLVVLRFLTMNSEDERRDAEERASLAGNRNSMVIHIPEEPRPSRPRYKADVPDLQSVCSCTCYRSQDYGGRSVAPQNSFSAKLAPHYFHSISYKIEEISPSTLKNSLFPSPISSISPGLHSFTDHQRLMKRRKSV
KCNQ1 act – human KCNQ1 channel potentiation or activation. CHO-K1 KCNQ1, thallium flux FluxOR fluorescence; stronger effect = higher value. B-score at 10 µM. hit rate 0.35% among 310,000;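 active = fluorescence ratio B-score, a plate-corrected score, at least three library SD, with initial intensity B-score within 5 SD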
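System: CHO-K1 cells stably expressing KCNQ1 / Medium: assay buffer for compound exposure, DMSO matched across wells / Reagent: thallium- and potassium-containing depolarizing buffer / Compound: one concentration, matched DMSO / Incubation: 20 min compound pretreatment at room temperature / Measured by: kinetic FluxOR fluorescence, 10 s baseline plus 110 s post-stimulus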
Kir21 block – blocks the mouse Kir2.1 inward-rectifier potassium channel; HEK293-Kir2.1, FluxOR thallium flux fluorescence; stronger effect = lower value; P35561; hit rate 0.85% among 310,000; B-score at 10 µM;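 active = fluorescence ratio B-score at or below minus 3 SD of library scores, with starting-brightness B-score within 2 SD, cut at about -4.2 in these data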;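 also: channel flux triggered by added potassium and thallium sulfate stimulus; B-score of peak minus minimum fluorescence over baseline after thallium stimulus; more negative B-score means stronger Kir2.1 block with less thallium influx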
Target sequence (P35561 whole entry, looked up): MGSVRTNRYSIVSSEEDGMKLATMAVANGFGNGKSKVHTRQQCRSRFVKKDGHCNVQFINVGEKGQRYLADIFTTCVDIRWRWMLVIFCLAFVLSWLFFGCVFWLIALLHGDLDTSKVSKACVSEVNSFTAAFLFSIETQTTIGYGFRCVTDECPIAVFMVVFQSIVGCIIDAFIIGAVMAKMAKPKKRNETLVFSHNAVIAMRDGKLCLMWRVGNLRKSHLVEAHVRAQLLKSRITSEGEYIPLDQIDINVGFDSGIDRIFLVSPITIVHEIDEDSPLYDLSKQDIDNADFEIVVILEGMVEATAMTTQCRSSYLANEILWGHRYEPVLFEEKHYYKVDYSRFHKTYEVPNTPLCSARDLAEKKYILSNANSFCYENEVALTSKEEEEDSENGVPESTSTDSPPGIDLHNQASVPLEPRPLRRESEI
KCNK9 block conf – confirmation of human KCNK9 potassium channel inhibitors. shares compounds with KCNK9 inh. HEK293 KCNK9 cells, FluxOR thallium flux fluorescence. inhibition, % at 10 µM. hit rate 43% among 4,900. AID 492992;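 active = thallium signal inhibited by more than 5 SD of the compound-free buffer control wells, on both duplicate plates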
Kir2-1 spec – mouse Kir2.1 off-target activity of KCNK9 modulators; Kir2.1 cells, FluxOR thallium flux fluorescence; hit rate 4% among 4,900; shares compounds with KCNK9 inh; inhibition, % at 10 µM;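 active = thallium signal drop more than 5 SD beyond the mean of the no-compound control wells, seen in both duplicate plates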;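 also: signal is fluorescence rise after thallium addition divided by baseline fluorescence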
HEK293 Tl ctr – second counter-screen for KCNK9 modulators: effect in non-induced cells. shares compounds with KCNK9 inh. non-induced KCNK9-HEK293, FluxOR thallium flux. inhibition, % at 10 µM. hit rate 40% among 4,900. AID 492997;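 active = thallium signal drop beyond 5 SD of the untreated control mean, on both duplicate plates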
KCNK3 confirm – confirmation of human KCNK3 two-pore domain potassium channel inhibitors. shares compounds with KCNK3 inh. ratio percent of control, % at 10 µM. hit rate 99% among 2,400. CHO-KCNK3 thallium flux, FluxOR fluorescence; 0% buffer, 100% carvedilol maximal block;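 active = ratio percent of control, averaged over triplicates, above buffer control mean plus 5 SD, cut at about 64% in these data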;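 also: ratio is the fluorescence rise from min to max over baseline after thallium stimulus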
KCNK3 noninduced – KCNK3 inhibitor counter-screen hit in non-induced cells. non-induced KCNK3 parental cells, FluxOR thallium flux; stronger effect = lower value. thallium flux ratio (lower = more inhibition) at 10 µM. hit rate 40% among 2,400. AID 651747. shares compounds with KCNK3 inh;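 active = thallium flux ratio, averaged over three wells, more than 5 SD below the buffer control mean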;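 also: host cells are CHO cells without KCNK3 induction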
Large screens that a line does not name were inactive (follow-up assays come after a bar, where shown). Compounds with a hit are over-represented: about 3.8% of the library has one in this group of screens.

CCOc1ccc(C2=CC(=O)C[C@H](c3ccc(OC)cc3)C2)cc1	none (no result: hERG protect, KCNQ1 inh, KCNK9 inh, KCNQ1 act, Kir21 block)
CC1CN(C(=O)COc2ccc3c(-c4ccccc4)cc(=O)oc3c2)CC(C)O1 (stereo not drawn)	none (no result: hERG protect, KCNQ1 inh, KCNK9 inh, KCNQ1 act, Kir21 block)
COc1ccc(C)cc1NC(=O)c1cccc(C(=O)Nc2cc(C)ccc2OC)n1	KCNK9 inh -15.5 | KCNK9 block conf 61.0% | Kir2-1 spec inactive | HEK293 Tl ctr 31.5% | KCNK3 confirm 107.3 | KCNK3 noninduced inactive
Oc1[nH]c2ccccc2c1N=Nc1ccccn1	none (no result: hERG protect, KCNQ1 inh, KCNK9 inh, KCNQ1 act, Kir21 block)
O=S(=O)(NC1CCCCC1N1CCN(c2cccc(Cl)c2)CC1)c1ccccc1 (stereo not drawn)	KCNK3 inh -10, KCNK9 inh -13 | KCNK9 block conf 57% | Kir2-1 spec inactive | HEK293 Tl ctr 42% | KCNK3 confirm 107 | KCNK3 noninduced inactive
O=C(Nc1nc(-c2ccc(Cl)s2)cs1)c1cccs1	KCNK3 inh -8.87, KCNK9 inh -9.16 | KCNK9 block conf inactive | Kir2-1 spec inactive | HEK293 Tl ctr 31.5% | KCNK3 confirm 97.0 | KCNK3 noninduced inactive
NC(=O)CC(NC(=O)c1ccccc1)c1ccc(N2CCc3ccccc3C2)c([N+](=O)[O-])c1 (stereo not drawn)	none
COc1cccc(CN2CCN(c3ccc(F)cc3)C2=O)c1	none
COc1cc2c(c3oc(-c4ccccc4)cc(=O)c13)C=CC(C)(C)O2	KCNK3 inh -8.8, KCNK9 inh -9.4 | KCNK9 block conf 44% | Kir2-1 spec inactive | HEK293 Tl ctr inactive | KCNK3 confirm 122 | KCNK3 noninduced 0.14
CCn1c(=O)n(CCOC)c(=O)c2c3c(sc21)CCCC3	none
CN(Cc1c(F)cccc1Cl)C(=O)c1cc2ccccc2o1	none
CCOC(=O)c1c(NC(=O)Cn2nc(C(F)F)cc2C(F)F)sc(C)c1C	KCNK3 inh -13, KCNK9 inh -10 | KCNK9 block conf 57% | Kir2-1 spec inactive | HEK293 Tl ctr 46% | KCNK3 confirm 107 | KCNK3 noninduced inactive
Cc1ccccc1OCC(=O)Nc1ccccc1N1CCC(C)CC1	KCNK3 inh -10, KCNK9 inh -12 | KCNK9 block conf 44% | Kir2-1 spec 31% | HEK293 Tl ctr 38% | KCNK3 confirm 111 | KCNK3 noninduced inactive
CN(CC(=O)Nc1ccccc1Cl)C(=O)Cn1cc(C(F)(F)F)ccc1=O	none (no result: hERG protect, KCNQ1 inh, KCNK9 inh, KCNQ1 act, Kir21 block)
CCOc1ccc(CCNC(=O)COC(=O)c2cccc(S(=O)(=O)N3CCCC3)c2)cc1OCC	KCNK3 inh -9.2, KCNK9 inh -9.4 | KCNK9 block conf 38% | Kir2-1 spec inactive | HEK293 Tl ctr 36% | KCNK3 confirm 65 | KCNK3 noninduced inactive
CC(C)CCNC(=O)c1onc(CSc2ccccc2)c1C(=O)NCCC(C)C	none | KCNK9 block conf inactive | Kir2-1 spec inactive | HEK293 Tl ctr inactive
CC1=CCC[C@@H]2[C@@](C)(CC/C(C)=C/C(=O)O)[C@H](C)CC[C@@]12C	none | KCNK9 block conf inactive | Kir2-1 spec inactive | HEK293 Tl ctr inactive
Cc1ccc(-c2csc(NC(=S)NC(=O)c3cccs3)n2)cc1	none
Cc1cc(Br)ccc1NC(=O)CN(C)Cc1cccs1	KCNK3 inh -9.02, KCNK9 inh -11.7 | KCNK9 block conf 43.0% | Kir2-1 spec inactive | HEK293 Tl ctr 28.0% | KCNK3 confirm 100.3 | KCNK3 noninduced inactive
COc1ccc2ccc(=O)oc2c1CC=C(C)C	KCNK3 inh -11.6, KCNK9 inh -15.3 | KCNK9 block conf 71.5% | Kir2-1 spec inactive | HEK293 Tl ctr 38.0% | KCNK3 confirm 104.0 | KCNK3 noninduced inactive
COc1ccccc1NC(=O)c1ccc(COc2ccccc2Br)o1	KCNK3 inh -10, KCNK9 inh -13 | KCNK9 block conf 56% | Kir2-1 spec inactive | HEK293 Tl ctr 42% | KCNK3 confirm 130 | KCNK3 noninduced 0.15
Cc1cccc(CN2C(=O)CSc3ccc(C(=O)NC4CC4)cc32)c1	none
CN(C)CCn1c(=O)n(Cc2ccco2)c(=O)c2c3c(sc21)CCCCC3	none | KCNK9 block conf inactive | Kir2-1 spec inactive | HEK293 Tl ctr inactive
CC(C)(C)n1nnnc1C(c1cccs1)N(Cc1ccccc1)Cc1cccnc1 (stereo not drawn)	KCNK9 inh -13 | KCNK9 block conf 66% | Kir2-1 spec inactive | HEK293 Tl ctr 54% | KCNK3 confirm 118 | KCNK3 noninduced inactive
CCCCCCNC(=O)CC(c1ccccc1)c1cc(Br)ccc1O (stereo not drawn)	KCNK3 inh -9.8, KCNK9 inh -11 | KCNK9 block conf 51% | Kir2-1 spec inactive | HEK293 Tl ctr 32% | KCNK3 confirm 119 | KCNK3 noninduced 0.15
CCC(=O)Nc1cccc(-c2nnc(-c3ccccc3)o2)c1	none
CCOC(=O)C(C)Sc1cc(CS(=O)(=O)c2ccccc2)nc(-c2ccccc2)n1 (stereo not drawn)	KCNK3 inh -8.76, KCNK9 inh -10.3 | KCNK9 block conf 58.0% | Kir2-1 spec inactive | HEK293 Tl ctr 28.0% | KCNK3 confirm 125.0 | KCNK3 noninduced inactive
O=c1ccc2ccc(OCCOc3cccc(Cl)c3)cc2o1	KCNK9 inh -9.51 | KCNK9 block conf 32.5% | Kir2-1 spec inactive | HEK293 Tl ctr 41.5% | KCNK3 confirm 99.7 | KCNK3 noninduced inactive
CC(C)C(c1nnnn1C(C)(C)C)N1CCN(c2cccc(Cl)c2)CC1 (stereo not drawn)	KCNK3 inh -10, KCNK9 inh -12 | KCNK9 block conf 58.5% | Kir2-1 spec inactive | HEK293 Tl ctr 36.5% | KCNK3 confirm 126.0 | KCNK3 noninduced 0.151
CC(C(=O)N1CCCc2ccccc21)N1CCN(S(=O)(=O)c2ccccc2F)CC1 (stereo not drawn)	none | KCNK9 block conf inactive | Kir2-1 spec inactive | HEK293 Tl ctr inactive
CSCc1c(C(=O)Nc2ccc3c(c2)OCO3)oc2ccccc12	KCNK3 inh -8.72, KCNK9 inh -9.48 | KCNK9 block conf 39.0% | Kir2-1 spec inactive | HEK293 Tl ctr 30.0% | KCNK3 confirm 123.7 | KCNK3 noninduced 0.146
CCOc1ncccc1C(=O)Nc1cccc(-c2nc3cccnc3s2)c1	KCNK3 inh -9.6, KCNK9 inh -10 | KCNK9 block conf inactive | Kir2-1 spec inactive | HEK293 Tl ctr inactive | KCNK3 confirm 101 | KCNK3 noninduced inactive
